Bioassay records as filed in PubChem.
GRK2 aptamer HTS: human GRK2 inhibition via aptamer displacement | AID 488847 | hit rate 0.59% among 330,000 | bead flow cytometry, FAM-aptamer displacement from GRK2 | inhibition of aptamer binding, % at 10 µM;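 active = inhibition of aptamer binding above 40%, roughly 3 SD of noise, on plates passing a quality check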;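 note: median bead fluorescence of bound FAM aptamer so fluorescent compounds give negative values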
B2AR ag: activates human beta-2 adrenergic receptor causing internalization; hit rate 0.43% among 340,000; AID 504454; Am2.2-beta2AR cells, FAP receptor internalization, flow cytometry; response, % (concentration not given with the values);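 active = response above a set limit, near 3 SD of response in nonfluorescent compounds, cut at about 42% in these data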
TAG inh: triacylglycerol accumulation inhibition | H9c2 cells, Nile Red lipid (TAG) fluorescence; cells loaded with 200 µM oleic acid | inhibition, % at 12.5 µM | AID 651582 | hit rate 0.66% among 230,000;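 active = pattern-corrected inhibition of lipid staining of at least 50% with the nuclear-stain viability signal not falling by more than 50%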;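 note: 0% = DMSO wells and 100% = triacsin C control wells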
Arrestin-AP2 inh: human beta-arrestin and AP2 interaction inhibition; AID 504490; inhibition, % at 10 µM; hit rate 0.31% among 340,000; FITC-arrestin peptide / GST-AP2 beads, flow cytometry; AP2 beta2 appendage carries R879A mutation;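 active = inhibition above a set limit, near 3 SD of compounds lacking own fluorescence, cut at about 54% in these data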;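 note: plate controls were DMSO wells for no effect and 5 µM unlabelled arrestin peptide for full effect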
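Test system: GST-tagged AP2 beta2-adaptin appendage (R879A) on 4 µm glutathione beads; also added: fluorescein-tagged arrestin peptide at 50 nM final; timing: 12 min plus 1 h, RT; signal: flow cytometry, FL1 (488/535 nm); read-out: percent drop in bead-associated FITC signal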
NTR1 agonist: NTR1 (human) agonism; P30989; NTR1-U2OS beta-arrestin-GFP spot imaging, agonist mode; activation, % at 20 µM; hit rate 0.17% among 330,000;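 active = activation at or above 40% of the spot to cytoplasm intensity ratio, with at least 20 cells analyzed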;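 note: 0% = DMSO without peptide and 100% = 100 nM NTR1 peptide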
Target sequence (P30989 whole entry, looked up): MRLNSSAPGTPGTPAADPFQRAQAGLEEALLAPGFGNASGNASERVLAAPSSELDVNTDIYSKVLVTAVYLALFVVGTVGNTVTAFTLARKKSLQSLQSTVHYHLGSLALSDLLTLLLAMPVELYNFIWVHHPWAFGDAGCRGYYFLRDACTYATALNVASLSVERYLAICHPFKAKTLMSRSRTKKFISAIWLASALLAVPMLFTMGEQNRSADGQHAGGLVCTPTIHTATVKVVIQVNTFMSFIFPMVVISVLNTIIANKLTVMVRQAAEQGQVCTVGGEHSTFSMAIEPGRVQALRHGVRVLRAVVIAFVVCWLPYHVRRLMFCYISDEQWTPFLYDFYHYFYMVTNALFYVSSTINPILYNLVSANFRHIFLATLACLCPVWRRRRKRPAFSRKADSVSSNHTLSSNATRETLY
Hep lipid drop: modulators of hepatic lipid droplet formation; AML12 mouse hepatocytes, oleate lipid droplets, BODIPY imaging; inhibition, % at 6.5 µM; hit rate 0.4% among 240,000;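 active = lipid droplet intensity inhibited by at least 50%, with more than 500 cells counted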
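Assay system: AML12 mouse liver cells | Compound dosing: One dose, 6.5 µM compound | Read-out basis: Droplet intensity reduction, % inhibition | Measured by: Fluorescence imaging, 20x objective, two fields per well | Schedule: Overnight treatment with compound plus oleate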
Hep lipid conf: confirmation of inhibitors of hepatic lipid droplet formation | inhibition, % at 5.2 µM | hit rate 65% among 870 | AML12 mouse hepatocytes, BODIPY lipid droplet imaging; droplets induced with 100 µM oleic acid | shares compounds with Hep lipid drop;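 active = inhibition of lipid droplet metric at least 50%, with more than 300 cells in each of four replicates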;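 note: plate controls were DMSO with oleic acid for no effect and 5 µM Triacsin-C for full effect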
AML12 cytotox: counter-screen for cytotoxicity in AML12 mouse hepatocytes; AID 463200; shares compounds with Hep lipid drop; z-score at 5 µM; DAPI nuclear morphology cytotoxicity imaging; stronger effect = higher value; cells fed 100 µM oleate overnight; hit rate 3% among 870; in the data active = z-score above about 6.3;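 note: compound exposure lasted overnight at 37 °C before fixation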
AML12 tox ATP: confirmation of cytotoxicity in AML12 mouse hepatocytes; shares compounds with Hep lipid drop; AML12 mouse hepatocyte viability, ATP luminescence; cells loaded with 100 µM oleic acid; cytotoxicity, % at 50 µM; 530 tested, under 10 active;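 active = cytotoxicity above 50% in each of four replicates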;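 note: compound exposure lasted overnight at 37 °C before the ATP read; 0% = DMSO-treated cells and 100% = wells with no cells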
The depositor's hits bear a star; ? = inconclusive; . = not tested or not shown. Most compounds without a hit are left out; they make up all but 2% or so of the library.

SMILES	GRK2 aptamer HTS	B2AR ag	TAG inh	Arrestin-AP2 inh	NTR1 agonist	Hep lipid drop	Hep lipid conf	AML12 cytotox	AML12 tox ATP
Clc1ccc(Nc2nc(NCCN3CCOCC3)nc(N3CCOCC3)n2)cc1	2	10	116	22	-1	66*	75*	19*	.
CCN1/C(=C2/SC(=S)NC2=O)Sc2ccccc21	1	7	5	8	0	-20	.	.	.
CSc1ccc(NC(=O)N2CCC(C(=O)c3ccc(F)cc3)CC2)cc1	1	9	.	-1	0	71*	96*	0.49	19
COc1ccc(NC(=O)COC(=O)c2cc3c(s2)CCC3)cc1	43*	-2	-33	-9	2	.	.	.	.
O=C(NCc1cccnc1)/C(=C\c1ccc(-c2cccc(Cl)c2)o1)S(=O)(=O)c1ccccc1	2	26	.	23	.	-1	.	.	.
COc1cc(NC(=O)c2cccs2)c(OC)cc1NC(=O)CCC(=O)Nc1ccc(C)cc1	1	-15	.	6	4	68*	108*	0.29	15
COc1ccc(NC(=O)CCC(=O)Nc2cc(OC)c(NC(=O)c3cccs3)cc2OC)cc1	1	-2	.	21	1	71*	109*	0.035	9
COc1ccc2cc3cc(C(=O)NCCN4CCN(c5ccccc5F)CC4)oc3nc2c1	1	16	43	6	7	.	.	.	.
Cc1cc(N/N=C/c2ccncc2)nc2ccccc12	.	5	-1	27	.	13	.	.	.
Cc1cccc(C(=O)OC2CCCN(C)C2)c1C (configuration not stated)	0	-1	.	-1	-2	-3	.	.	.
CC(C)n1ncc2c(C(=O)NCc3cccnc3)cc(C3CC3)nc21	.	-3	11	-6	3	.	.	.	.
CC(=O)C1=C(C)NC(SCSc2ccccc2)=C(C#N)C1c1cccnc1 (configuration not stated)	1	.	.	.	6	59*	79*	0.91	-7
FC(F)(F)C(F)(F)C(F)(F)c1nc2nc(Cl)c(Cl)nc2[nH]1	.	.	-1	.	.	.	.	.	.
CN(Cc1cccc(-n2cccn2)c1)C(=O)CCc1nnc(C2CCCCC2)o1	5	-23	8	-34	1	-19	.	.	.
CCN(CC(=O)Nc1ccccc1C(F)(F)F)C(=O)c1cc(-c2cccs2)nn1-c1ccccc1	0	11	15	8	10	65*	103*	-0.44	14
C(=Cc1c[nH]c2ccccc12)c1nccc2ccccc12	.	-151	-63	10	.	.	.	.	.
O=C(Nc1ccc(Oc2cccnc2)cc1)C1CCN(Cc2cc(Cl)ccc2O)CC1	0	4	.	-2	3	-10	.	.	.
CCc1nonc1NC(=O)COc1ccc(Cl)c(C)c1	6	1	.	-18	1	-8	.	.	.
Cc1cccc(N2CCN(C(=O)c3cccc(N4CCCC4=O)c3)C(C)C2)c1 (configuration not stated)	3	-3	.	35	1	-15	.	.	.
CC(C)c1ccccc1-n1c(SCC(=O)c2ccc3c(c2)NC(=O)CO3)nc2ccccc2c1=O	0	14	35	29	5	54*	59	-1.3	3
Nc1cc(-c2ccc(OC(F)(F)F)cc2)nn1-c1ccc(Cl)c(Cl)c1	0	-3	7	17	18	-13	.	.	.
COc1ccc(/C=N/N=C2\SCC(=O)N2c2c(C)n(C)n(-c3ccccc3)c2=O)cc1OC	3	-1	-4	-3	0	62*	32	-0.53	.
CSCCOC(=O)c1[nH]c2c(c1C)C(=O)CC(c1ccco1)C2 (configuration not stated)	9	16	56*	11	-4	?	.	.	.
CCC(NC(=O)c1cc(COc2cncc(Cl)c2)on1)c1ccncc1 (configuration not stated)	2	1	.	-1	-1	65*	11	-0.58	.
Cc1c(C(=O)OCCOC(C)C)[nH]c2c1C(=O)CC(c1ccco1)C2 (configuration not stated)	7	23	43	4	-5	?	.	.	.
SMILES	GRK2 aptamer HTS	B2AR ag	TAG inh	Arrestin-AP2 inh	NTR1 agonist	Hep lipid drop	Hep lipid conf	AML12 cytotox	AML12 tox ATP
CCCOc1c(Br)cc(C(=O)OCC(=O)NC2CC2)cc1OC	0	-3	10	6	1	.	.	.	.
O=C(CNCCC1=CCCCC1)Nc1ccccc1N1CCCCC1	0	-6	.	14	8	103*	-21	-0.93	.
S=C1NC[C@H](CC2CCCCC2)N1CC1CCCCC1	3	-3	.	34	18	-7	.	.	.
CCOC(=O)c1sc2cc([N+](=O)[O-])cc(SCCO)c2c1N	2	1	-27	-25	-1	52*	61*	-0.48	.
Cc1ccc([N+](=O)[O-])cc1NC(=O)C(C)Sc1nnc(C)n1CC1CCCO1 (configuration not stated)	1	-7	.	-11	1	60*	18	-0.28	.
CCOC(=O)c1c(C)[nH]c(C)c1S(=O)(=O)N1CCN(c2ccc([N+](=O)[O-])cc2)CC1	7	18	.	-3	0	93*	-33	0.74	.
CC(NS(=O)(=O)CCNC(=O)c1ccccc1)c1ccccc1 (configuration not stated)	0	-7	8	-3	0	.	.	.	.
CN(C)c1ccc(N=Nc2ccccc2Br)cc1	2	-6	.	8	3	67*	113*	0.039	81*
CCNC(=O)C1CCCN(Cc2ccc3ccccc3c2Br)CC1 (configuration not stated)	.	.	0	.	.	.	.	.	.
CSc1ccccc1C(=O)OCC(=O)N1CCCCCC1	0	-4	-2	45	-1	.	.	.	.
CCCC12CN3CC(C)(CN(C1)C31CCCCC1)C2=O	0	0	.	-10	1	9	.	.	.
CCOC(=O)c1csc(CCNC(=O)c2ccccc2)n1	.	.	-8	.	.	.	.	.	.
CCCCCCn1c(N2CCN(c3ccccc3)CC2)nc2c1c(=O)[nH]c(=O)n2C	0	-13	28	5	22	58*	93*	-1.2	-11
COc1ccc(Cl)cc1NC(=O)CN(C)C(=O)Cc1ccc2c(c1)CCC2	1	-8	36	20	2	52*	85*	0.13	19
CCCCc1ccc(NC(=O)CSc2nnc(C)c(=O)n2N)cc1	0	-7	45	-9	0	81*	106*	0.44	21
COC1OC2COC(c3ccccc3)OC2C(OC(C)=O)C1OC(C)=O (configuration not stated)	.	-3	-8	2	.	.	.	.	.
O=C1CN(C(=O)Cn2ncc(Cl)c(Cl)c2=O)c2ccccc2N1	.	11	69*	6	.	126*	0	0.66	.
